Bioassay records as filed in PubChem.
dFosB act: enhances mouse delta FosB homodimer DNA binding; AID 493131; activation, % at 25 µM; purified delta FosB, TAMRA-CDK5 oligo fluorescence polarization; percent of positive-control signal above neutral wells; P13346; 340,000 tested, 0.99% active;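 active = mean activation above about 17%, with every replicate also reaching it, limit read from the data, passing the limit was not always enough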
Target sequence (P13346 whole entry, looked up): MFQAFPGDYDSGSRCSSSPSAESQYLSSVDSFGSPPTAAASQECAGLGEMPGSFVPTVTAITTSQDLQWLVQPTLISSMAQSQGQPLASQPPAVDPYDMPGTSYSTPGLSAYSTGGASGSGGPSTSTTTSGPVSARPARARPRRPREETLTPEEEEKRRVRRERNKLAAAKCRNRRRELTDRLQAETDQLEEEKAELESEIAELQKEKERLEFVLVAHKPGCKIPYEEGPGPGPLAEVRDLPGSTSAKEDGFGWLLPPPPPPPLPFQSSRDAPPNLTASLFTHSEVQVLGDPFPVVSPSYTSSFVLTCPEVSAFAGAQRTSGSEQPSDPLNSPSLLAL
F508del corr: CFTR F508del correction in bronchial cells; CFBE cells, YFP halide quenching; stimulated with forskolin plus potentiator P3; % fluorescence drop versus neutral controls; activity (quench increase), % at 7.58 µM; 350,000 tested, 0.36% active;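 active = mean added fluorescence quench of at least 8% versus neutral control, with both replicates also reaching 8%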;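 note: cells transiently co-express mutant CFTR-F508del with the halide-sensitive YFP; corrector assay measuring rescue of mutant channel to the surface after 24 h compound exposure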
FGF22 binding: FGF22 (human) thermal shift binding; Q9HCT0; recombinant FGF22 thermal shift, SYPRO orange fluorescence; percent of sucrose octasulfate shift, DMSO zero; activity (Tm shift, normalised), % at 9.99 µM; 340,000 tested, 1.5% active;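 active = mean Tm shift, scaled 0 neutral to 100 positive control, at about 1.3% or above, every replicate too, limit read from the data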
Target sequence (Q9HCT0 whole entry, looked up): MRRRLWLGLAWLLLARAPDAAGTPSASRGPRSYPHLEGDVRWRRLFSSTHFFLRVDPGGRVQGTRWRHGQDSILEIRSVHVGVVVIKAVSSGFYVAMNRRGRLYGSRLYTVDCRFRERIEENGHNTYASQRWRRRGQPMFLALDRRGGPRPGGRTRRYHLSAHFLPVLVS
S100A4 inh HTS: inhibitors of human S100A4 binding to myosin IIA peptide. P26447. S100A4/TAMRA-MyoIIA peptide fluorescence polarization. 360,000 tested, 0.14% active. inhibition, % at 10.7 µM. AID 652163;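 active = mean inhibition of at least 70% across replicates, with every replicate also reaching that level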
Target sequence (P26447 whole entry, looked up): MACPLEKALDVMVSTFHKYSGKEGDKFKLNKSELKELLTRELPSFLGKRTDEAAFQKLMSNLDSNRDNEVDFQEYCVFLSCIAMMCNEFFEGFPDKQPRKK
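incubation = readout 5 min after mixing, signal stable up to 60 min | system = S100A4 monomer protein | buffer or medium = HEPES pH 7.2 with CaCl2, KCl, NaCl, DTT, Triton | benchmarks = neutral control DMSO, positive control TFP | also added = fluorescent myosin IIA peptide, 5 nM | compound dosing = one concentration per compound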
Each line names hits and unclear results; the compound was inactive in the other large screens; ! = not confirmed by another sample. Compounds with a hit are over-represented: about 2.2% of the library has one in this group of screens.

O=C(N[C@H]1CC[C@@H](CC(=O)N2CCc3ccccc3C2)O[C@@H]1CO)C1CC1	none (no result: dFosB act)
CN1N=C(C(F)(F)F)CC1=O	FGF22 binding 44
C[C@@H]1CCCCO[C@H](CN(C)C(=O)CCC(F)(F)F)[C@@H](C)CN([C@@H](C)CO)C(=O)c2cc(NC(=O)Nc3ccccc3)ccc2O1	none (no result: dFosB act)
COCC(=O)N(C)C[C@H]1Oc2cc(C#CCC(C)C)ccc2S(=O)(=O)N([C@@H](C)CO)C[C@H]1C	none (no result: dFosB act)
COc1ccccc1NC(=O)CNC(c1ccccc1)c1ccccc1	none
CCOC(=O)C1CCN(C(=O)c2ccc3c(=O)n4nc(Nc5cc(C)ccc5C)sc4nc3c2)CC1	none
Cn1c(=O)c2c(ncn2CC(=O)Nc2nc(-c3ccccc3Cl)cs2)n(C)c1=O	none (no result: F508del corr, FGF22 binding, S100A4 inh HTS)
CC(C)NC(=O)N(C)C[C@H]1Oc2ncc(C#CCc3ccccc3)cc2C(=O)N([C@H](C)CO)C[C@H]1C	none (no result: dFosB act)
Nc1nc(N)c(C=Nc2ccc(Br)cc2)c(Nc2ccc(Br)cc2)n1	dFosB act 108
C[C@@H]1CCCCO[C@@H](CN(C)S(=O)(=O)c2cn(C)cn2)[C@@H](C)CN([C@H](C)CO)C(=O)c2cc(NC(=O)Nc3ccccc3)ccc2O1	none (no result: dFosB act)
CNc1c2cccc(C)c2nc2c(C(=O)NCCN(C)C)cccc12	F508del corr 19
Cc1nn(C)c(C)c1CNC(=O)Nc1cccc(Cl)c1	FGF22 binding 43.4
CC[n+]1c(/C=C2\Sc3ccccc3N2C)ccc2cccc(C)c21	F508del corr 18
Cc1cc2c(=Cc3ccc(N(C)C)cc3)c3ccccc3n2[n+]1C	dFosB act 100
CC(=O)Nc1ccc(C(=O)NNC(=O)c2cccs2)cc1	FGF22 binding 44
CCOC(=O)C1=CN(Cc2ccco2)S(=O)(=O)NC1c1ccc(C(F)(F)F)cc1 (configuration not stated)	F508del corr 8.1
CCOC(=O)C1=CN(Cc2cccc(I)c2)S(=O)(=O)N(C)C1C (configuration not stated)	F508del corr 12.3
CCOc1ccc(NC(=O)c2cc(OC)nc3ccccc23)cc1	F508del corr 11.3
c1ccc2c(c1)N1CCCN=C1N2CCN1CCCCC1	F508del corr 8.9
Cc1ccc(Cn2c(=O)sc3ccccc3c2=O)cc1	none (no result: F508del corr, FGF22 binding, S100A4 inh HTS)
C[C@@H]1CN([C@@H](C)CO)C(=O)Cc2cc(NS(=O)(=O)c3ccccc3)ccc2O[C@H]1CN(C)C(=O)Nc1ccc(C(F)(F)F)cc1	none (no result: dFosB act)
C[C@@H]1CN([C@@H](C)CO)C(=O)Cc2cc(NC(=O)CCCN(C)C)ccc2O[C@H]1CN(C)S(=O)(=O)c1ccccc1	none (no result: dFosB act)
O=C(CN=C1NS(=O)(=O)c2ccccc21)OCC(=O)c1cc(F)ccc1F	FGF22 binding 43
O=C(CSc1nc(-c2ccccc2)nc2ccc(F)cc12)Nc1ccc(C(=O)O)cc1	FGF22 binding 6.0
CCCC(=O)N1CC2(CCN(Cc3cccnc3)CC2)c2c([nH]c3cc(OC)ccc23)[C@@H]1CO	none (no result: dFosB act, FGF22 binding, S100A4 inh HTS)
O=C(c1cnccn1)N1CC(=O)N2[C@H](CO)[C@@H](c3ccc(-c4ccc(F)cc4)cc3)[C@H]2C1	S100A4 inh HTS 124 (no result: dFosB act, FGF22 binding)
O=C(NCc1ccc(F)cc1)Nc1cccc(Cl)c1	FGF22 binding 43.7
COCC(=O)Nc1ccc2c(c1)C(=O)N(C)[C@H]1CC[C@H](CC(=O)NC3CCCC3)O[C@H]1CO2	none (no result: dFosB act, S100A4 inh HTS)
C[C@@H]1CN([C@H](C)CO)C(=O)c2cc(NS(=O)(=O)c3ccc(F)cc3)ccc2O[C@@H](C)CCCCO[C@@H]1CN(C)Cc1ccc(C(=O)O)cc1	none (no result: dFosB act)
COc1cccc(-c2ccc(C#N)c(=O)[nH]2)c1	FGF22 binding 43.3
CCOc1ccccc1CNC(=O)c1cc2occc2n1C	S100A4 inh HTS 183
O=C(Cc1ccccn1)N[C@@H]1CC[C@@H](CCn2cc(-c3ccc(F)cc3)nn2)O[C@@H]1CO	none (no result: dFosB act, FGF22 binding)
CCOC(=O)c1cc(C#N)c(SCC(=O)O)[nH]c1=O	FGF22 binding 45
C[C@@H]1CN([C@H](C)CO)C(=O)c2cc(-c3cccc(F)c3)cnc2O[C@@H]1CN(C)C(=O)C1CCC1	none (no result: dFosB act)
COc1cccc(CNC(=O)C[C@@H]2C=C[C@@H](NS(=O)(=O)c3ccccc3OC)[C@H](CO)O2)c1	none (no result: dFosB act)
Cc1cccc(OCC(=O)Nc2ccc(N3CCCC3)cc2)c1C	dFosB act 47 (no result: F508del corr, FGF22 binding, S100A4 inh HTS)
CN(C(=O)c1ccccc1Cl)c1ccccc1C(=O)NCc1ccccc1	none
O=C(C1CCN(Cc2cn[nH]c2-c2ccc(F)cc2F)CC1)N1CCOCC1	FGF22 binding 44
CN1C(=O)c2cc(NC(=O)C3CCCC3)ccc2OC[C@H]2O[C@H](CC(=O)NCC(F)(F)F)CC[C@@H]21	none (no result: dFosB act)
c1cc2c3c(cccc3c1)C(N1CCOCC1)=N2	none
C[C@@H]1CN([C@H](C)CO)C(=O)Cc2cc(NC(=O)Nc3ccccc3)ccc2O[C@@H]1CN(C)Cc1ccc(Oc2ccccc2)cc1	none (no result: dFosB act)
C[C@@H]1CN([C@@H](C)CO)C(=O)c2cccc(NC(=O)Nc3ccccc3)c2O[C@H]1CN(C)CC1CC1	none (no result: dFosB act)
CC(C)(C)c1csc(NC(=O)Cc2cccs2)n1	F508del corr 9.7
CCN1C(C)=C(C)S/C1=C1\SC(=S)N(NC(C)=O)C1=O	none
Cc1cc(C)n2nc(SCC(=O)N3CCC(C(=O)O)CC3)nc2n1	FGF22 binding 44
CCCCN(C(=O)NC(=O)Nc1cc(C)ccc1C)S(C)(=O)=O	none
COc1ccc(-c2cc(NCc3ccccn3)n3ncnc3n2)cc1	none (no result: F508del corr, FGF22 binding, S100A4 inh HTS)
Cc1ccc(C)c(S(=O)(=O)N=Nc2c(O)[nH]c3ccccc23)c1	FGF22 binding 43
CO[C@@H]1CN(C)C(=O)c2cc(NS(=O)(=O)CC(F)(F)F)ccc2OC[C@@H](C)N(Cc2ccccn2)C[C@@H]1C	none (no result: dFosB act)
Cc1sc(NC(=O)CS(=O)(=O)c2ccccc2)c(C(N)=O)c1C	FGF22 binding 8.3
C[C@@H]1CCCCO[C@@H](CN(C)C(=O)Cc2ccccc2)[C@H](C)CN([C@@H](C)CO)C(=O)c2cc(NC(=O)Cc3ccccc3)ccc2O1	S100A4 inh HTS 126 (no result: dFosB act)
COc1ccc(NC(=O)Nc2ccc3c(c2)C(=O)N([C@H](C)CO)C[C@@H](C)[C@H](CN(C)C)O3)cc1	none (no result: dFosB act)
Cc1ccc(-c2csc(N3CCN(c4ccc5nc(-c6ccncc6)n(CCN6CCCCC6)c5c4)CC3)n2)cc1	none (no result: F508del corr, FGF22 binding)
O=C(Nc1ccc(Cl)cc1)N[C@H]1CC[C@H](CCNC(=O)c2ccccc2F)O[C@@H]1CO	S100A4 inh HTS 81 (no result: dFosB act)
CCCn1nc(C(=O)OCC(=O)Nc2cccc(OC)c2)c2ccccc2c1=O	FGF22 binding 42.9
C[C@H]1CN([C@@H](C)CO)C(=O)c2cccc(NC(=O)NC3CCCCC3)c2O[C@H]1CN(C)Cc1ccc2c(c1)OCO2	none (no result: dFosB act)
Cc1c(C)n(Cc2ccc(F)cc2)c2ccc(C(=O)N3CCN(c4ccccn4)CC3)cc12	dFosB act 27
